Reference: PMC11044719 (Journal of Enzyme Inhibition and Medicinal Chemistry, 2024)
pIC50: −log10 of the molar value.

Key:
FGFR4 kinase = FGFR4 kinase (Homo sapiens, UniProt P22455); assay: biochemical; assay type: biochemical; details: for inhibition at 1 µM: read-out: % inhibition against FGFR4 kinase
FGFR1 = FGFR1 (Homo sapiens, UniProt P11362); assay: In vitro kinase assay; assay type: biochemical; details: read-out: % inhibition at 1 μM FGFR1
Method in brief: (§1)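 Test compound at 0.1 and 1 μM against each FGFR isoform with ATP at its Km concentration; percent inhibition reported.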

FGFR2 = FGFR2 (Homo sapiens, UniProt P21802); assay: In vitro kinase assay; assay type: biochemical; details: read-out: % inhibition at 1 μM FGFR2
Method in brief: as §1

FGFR3 = FGFR3 (Homo sapiens, UniProt P22607); assay: In vitro kinase assay; assay type: biochemical; details: read-out: % inhibition at 1 μM FGFR3
Method in brief: as §1

[1] = Metabolic stability assay in human liver microsomes; assay type: in vitro ADME; details: pH 7
[2] = Metabolic stability assay in mouse liver microsomes; assay type: in vitro ADME; details: pH 7
Method in brief: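 Human or mouse liver microsomes (0.5 mg/ml) were pre-incubated 5 min at 37 °C with 1 μM test compound in 0.1 M phosphate buffer, pH 7. NADPH regenerating system was added and the mix incubated 30 min at 37 °C. Acetonitrile with internal standard stopped the reaction. Parent compound was measured by LC-MS/MS, with % remaining at 30 min versus 0 min, in duplicate.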

Chain of FGFR4 kinase (P22455 22-802): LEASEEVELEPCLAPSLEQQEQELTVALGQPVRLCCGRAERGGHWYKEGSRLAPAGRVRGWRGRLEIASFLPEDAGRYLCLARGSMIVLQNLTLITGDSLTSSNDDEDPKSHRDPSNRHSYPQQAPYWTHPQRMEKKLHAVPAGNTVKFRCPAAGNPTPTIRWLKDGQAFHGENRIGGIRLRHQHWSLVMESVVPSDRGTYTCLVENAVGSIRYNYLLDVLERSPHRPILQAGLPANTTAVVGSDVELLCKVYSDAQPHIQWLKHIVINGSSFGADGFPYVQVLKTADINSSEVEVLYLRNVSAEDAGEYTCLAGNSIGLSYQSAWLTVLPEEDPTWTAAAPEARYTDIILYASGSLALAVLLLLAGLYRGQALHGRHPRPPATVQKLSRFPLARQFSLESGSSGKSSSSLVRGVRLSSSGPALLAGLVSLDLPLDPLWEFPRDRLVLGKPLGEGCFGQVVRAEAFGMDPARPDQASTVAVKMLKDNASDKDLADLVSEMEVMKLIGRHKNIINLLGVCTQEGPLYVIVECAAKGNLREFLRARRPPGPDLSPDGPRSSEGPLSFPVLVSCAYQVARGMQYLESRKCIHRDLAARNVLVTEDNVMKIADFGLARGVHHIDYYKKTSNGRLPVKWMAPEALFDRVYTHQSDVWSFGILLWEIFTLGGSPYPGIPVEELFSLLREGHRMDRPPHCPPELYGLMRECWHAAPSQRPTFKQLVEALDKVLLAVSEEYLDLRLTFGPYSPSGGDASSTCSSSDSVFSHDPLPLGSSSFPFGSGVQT
Chain of FGFR3 (P22607 23-806): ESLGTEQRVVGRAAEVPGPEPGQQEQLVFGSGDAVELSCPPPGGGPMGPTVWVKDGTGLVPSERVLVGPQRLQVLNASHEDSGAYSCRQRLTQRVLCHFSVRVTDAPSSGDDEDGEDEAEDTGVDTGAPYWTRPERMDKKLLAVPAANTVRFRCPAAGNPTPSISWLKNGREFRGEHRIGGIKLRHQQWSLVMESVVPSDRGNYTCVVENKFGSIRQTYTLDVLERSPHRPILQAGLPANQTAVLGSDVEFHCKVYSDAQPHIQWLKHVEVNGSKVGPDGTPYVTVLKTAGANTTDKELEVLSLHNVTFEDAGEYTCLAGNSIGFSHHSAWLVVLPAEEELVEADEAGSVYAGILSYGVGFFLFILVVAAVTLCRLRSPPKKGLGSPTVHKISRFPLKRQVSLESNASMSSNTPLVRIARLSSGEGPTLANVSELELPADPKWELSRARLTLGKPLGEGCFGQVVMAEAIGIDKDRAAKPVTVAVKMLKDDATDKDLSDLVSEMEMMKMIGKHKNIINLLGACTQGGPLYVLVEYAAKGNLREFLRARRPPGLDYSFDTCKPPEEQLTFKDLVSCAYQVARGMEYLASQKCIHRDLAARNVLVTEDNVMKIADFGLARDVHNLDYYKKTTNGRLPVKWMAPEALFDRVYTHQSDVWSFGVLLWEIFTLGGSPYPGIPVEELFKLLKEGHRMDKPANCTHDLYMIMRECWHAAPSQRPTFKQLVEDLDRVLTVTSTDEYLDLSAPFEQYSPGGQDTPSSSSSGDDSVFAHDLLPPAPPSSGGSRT
Chain of FGFR1 (P11362 22-822): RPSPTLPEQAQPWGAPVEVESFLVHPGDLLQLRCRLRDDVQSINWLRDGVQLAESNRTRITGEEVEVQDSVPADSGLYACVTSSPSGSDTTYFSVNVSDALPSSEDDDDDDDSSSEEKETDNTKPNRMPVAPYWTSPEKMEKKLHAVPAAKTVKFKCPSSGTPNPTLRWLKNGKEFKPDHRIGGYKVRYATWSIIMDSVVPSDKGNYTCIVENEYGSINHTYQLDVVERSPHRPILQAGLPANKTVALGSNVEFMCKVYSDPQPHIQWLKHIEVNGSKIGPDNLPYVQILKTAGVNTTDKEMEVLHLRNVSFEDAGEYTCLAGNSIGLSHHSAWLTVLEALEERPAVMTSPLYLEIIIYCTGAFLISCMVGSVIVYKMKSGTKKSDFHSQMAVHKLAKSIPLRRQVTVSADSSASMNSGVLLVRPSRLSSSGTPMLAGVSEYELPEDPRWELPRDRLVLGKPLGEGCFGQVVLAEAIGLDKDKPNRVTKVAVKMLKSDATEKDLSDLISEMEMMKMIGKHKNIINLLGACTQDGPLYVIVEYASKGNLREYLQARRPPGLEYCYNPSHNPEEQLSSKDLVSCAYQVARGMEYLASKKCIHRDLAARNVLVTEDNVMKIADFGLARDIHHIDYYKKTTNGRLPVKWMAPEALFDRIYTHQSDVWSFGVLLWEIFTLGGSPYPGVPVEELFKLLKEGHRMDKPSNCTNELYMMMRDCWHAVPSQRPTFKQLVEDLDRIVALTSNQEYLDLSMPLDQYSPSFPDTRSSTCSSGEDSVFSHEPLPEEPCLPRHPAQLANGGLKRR
Chain of FGFR2 (P21802 22-821): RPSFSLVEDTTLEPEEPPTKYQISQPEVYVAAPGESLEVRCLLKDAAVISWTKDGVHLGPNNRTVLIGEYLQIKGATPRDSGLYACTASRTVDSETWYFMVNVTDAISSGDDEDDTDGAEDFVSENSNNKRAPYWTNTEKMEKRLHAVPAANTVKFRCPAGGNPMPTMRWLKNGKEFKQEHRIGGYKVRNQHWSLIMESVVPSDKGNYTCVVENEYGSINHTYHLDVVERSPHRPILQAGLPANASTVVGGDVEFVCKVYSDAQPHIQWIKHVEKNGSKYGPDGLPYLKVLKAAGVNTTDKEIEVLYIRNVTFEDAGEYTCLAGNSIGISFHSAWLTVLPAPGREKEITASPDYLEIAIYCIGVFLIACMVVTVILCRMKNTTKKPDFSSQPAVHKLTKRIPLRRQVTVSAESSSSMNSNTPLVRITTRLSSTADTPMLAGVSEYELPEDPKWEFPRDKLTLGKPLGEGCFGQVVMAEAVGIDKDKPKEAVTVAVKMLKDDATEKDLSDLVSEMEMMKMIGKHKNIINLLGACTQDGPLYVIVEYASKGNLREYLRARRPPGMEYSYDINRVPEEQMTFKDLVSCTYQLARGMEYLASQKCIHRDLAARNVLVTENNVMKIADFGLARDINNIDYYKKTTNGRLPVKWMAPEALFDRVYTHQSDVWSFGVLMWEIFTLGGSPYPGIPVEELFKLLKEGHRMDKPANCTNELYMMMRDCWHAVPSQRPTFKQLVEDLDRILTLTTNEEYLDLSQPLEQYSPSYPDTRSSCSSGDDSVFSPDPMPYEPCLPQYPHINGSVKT

Row | Compound | inhibition at 1 µM (FGFR4 kinase) [%] | other results
1 | C=CC(=O)Nc1ccccc1C(=O)Nc1ccc(C#CCOc2cccc(OC)c2)nn1 [4m, 2-Acrylamido-N-(6–(3-(3-methoxyphenoxy)prop-1-yn-1-yl)pyridazin-3-yl)benzamide] | 37 | 
2 | C=CC(=O)Nc1ccccc1C(=O)Nc1ccc(C#Cc2cccc(OC)c2)nn1 [4d, 2-Acrylamido-N-(6-((3-methoxyphenyl)ethynyl)pyridazin-3-yl)benzamide] | 86 | pIC50 (FGFR4 kinase): 6.37
3 | C=CC(=O)Nc1ccccc1C(=O)Nc1cc(C)on1 [2j, 2-Acrylamido-N-(5-methylisoxazol-3-yl)benzamide] | 5 | 
4 | C=CC(=O)Nc1ccccc1C(=O)Nc1ccc(C#CC2CCCCC2)nn1 [4k, 2-Acrylamido-N-(6-(cyclohexylethynyl)pyridazin-3-yl)benzamide] | 25 | 
5 | C=CC(=O)Nc1ccccc1C(=O)Nc1ccc(C#Cc2cccc3ccccc23)nn1 [4l, 2-Acrylamido-N-(6-(naphthalen-1-ylethynyl)pyridazin-3-yl)benzamide] | 17 | 
6 | C=CC(=O)Nc1ccccc1C(=O)Nc1ccncn1 [2e, 2-Acrylamido-N-(pyrimidin-4-yl)benzamide] | 12 | 
7 | C=CC(=O)Nc1ccccc1C(=O)Nc1ccc(C#Cc2cccc(N(C)C)c2)nn1 [4g, 2-Acrylamido-N-(6-((3-(dimethylamino)phenyl)ethynyl)pyridazin-3-yl)benzamide] | 59 | 
8 | C=CC(=O)Nc1ccccc1C(=O)Nc1ncnc2ccccc12 [2l, 2-Acrylamido-N-(quinazolin-4-yl)benzamide] | 0 | 
9 | C=CC(=O)Nc1ccccc1C(=O)Nc1ccc(C#CCN(C)C)nn1 [4a, 2-Acrylamido-N-(6–(3-(dimethylamino)prop-1-yn-1-yl)pyridazin-3-yl)benzamide] | 10 | 
10 | C=CC(=O)Nc1ccccc1C(=O)Nc1ccc(C#CCOC)nn1 [4b, 2-Acrylamido-N-(6–(3-methoxyprop-1-yn-1-yl)pyridazin-3-yl)benzamide] | 47 | 
11 | C=CC(=O)N[C@H]1CCOC[C@H]1Nc1ncc2cc(-c3c(Cl)c(OC)cc(OC)c3Cl)ccc2n1 [BLU554, fisogatinib, reference compound] | 97 | inhibition at 1 µM (FGFR1): 29%; inhibition at 1 µM (FGFR2): 11%; inhibition at 1 µM (FGFR3): 10%
12 | C=CC(=O)Nc1ccccc1C(=O)Nc1ccc(C#Cc2ccc(OC)cc2)nn1 [4c, 2-Acrylamido-N-(6-((4-methoxyphenyl)ethynyl)pyridazin-3-yl)benzamide] | 97 | pIC50 (FGFR4 kinase): 7.48; fold more potent than staurosporin (IC50) (FGFR4 kinase): 5 fold; fold improvement of IC50 compared to that of other derivatives (FGFR4 kinase; FGFR4 IC50 compared with other derivatives of Table 3): ~10 fold; inhibition at 1 µM (FGFR3): 0%; remaining at 0.5 h, 1 μM [1]: 7.5%; remaining at 0.5 h, 1 μM [2]: 25.2%
13 | C=CC(=O)Nc1ccccc1C(=O)Nc1ncccn1 [2d, 2-Acrylamido-N-(pyrimidin-2-yl)benzamide] | 6 | 
14 | C#Cc1ccc(NC(=O)c2ccccc2NC(=O)C=C)nn1 [2i, 2-Acrylamido-N-(6-ethynylpyridazin-3-yl)benzamide] | 49 | 
15 | C=CC(=O)Nc1ccccc1C(=O)Nc1ccc(C#Cc2ccccc2)nn1 [4i, 2-Acrylamido-N-(6-(phenylethynyl)pyridazin-3-yl)benzamide] | 91 | pIC50 (FGFR4 kinase): 6.63
16 | C=CC(=O)Nc1ccccc1C(=O)Nc1ccc(CCc2cccc(OC)c2)nn1 [4p, 2-Acrylamido-N-(6–(3-methoxyphenethyl)pyridazin-3-yl)benzamide] | 26 | 

Row | Compound | inhibition at 1 µM (FGFR4 kinase) [%] | other results
17 | C=CC(=O)Nc1ccccc1C(=O)Nc1ccc(CCc2cccc(N(C)C)c2)nn1 [4q, 2-Acrylamido-N-(6–(3-(dimethylamino)phenethyl)pyridazin-3-yl)benzamide] | 13 | 
18 | C=CC(=O)Nc1ccccc1C(=O)Nc1ccc(C#Cc2ccccc2OC)nn1 [4e, 2-Acrylamido-N-(6-((2-methoxyphenyl)ethynyl)pyridazin-3-yl)benzamide] | 42 | 
19 | C=CC(=O)Nc1ccccc1C(=O)Nc1ccc(Oc2cccc(OC)c2)nn1 [4n, 2-Acrylamido-N-(6–(3-methoxyphenoxy)pyridazin-3-yl)benzamide] | 7 | 
20 | CCC(=O)Nc1ccccc1C(=O)Nc1ccc(C#Cc2ccc(OC)cc2)nn1 [4t, N-[6-[2–(4-methoxyphenyl)ethynyl]pyridazin-3-yl]-2-(propanoylamino)benzamide] | 0 | 
21 | C=CC(=O)Nc1ccccc1C(=O)Nc1cccnc1 [2c, 2-Acrylamido-N-(pyridin-3-yl)benzamide] | 7 | 
22 | C=CC(=O)Nc1ccccc1C(=O)Nc1cnccn1 [2f, 2-Acrylamido-N-(pyrazin-2-yl)benzamide] | 9 | 
23 | C=CC(=O)Nc1ccccc1C(=O)Nc1ccc(C#Cc2ccc(N(C)C)cc2)nn1 [4h, 2-Acrylamido-N-(6-((4-(dimethylamino)phenyl)ethynyl)pyridazin-3-yl)benzamide] | 92 | 
24 | C=CC(=O)Nc1ccccc1C(=O)Nc1ccc(C#Cc2ccc3c(c2)OCO3)nn1 [4s, 2-Acrylamido-N-(6–(2-(1,3-benzodioxol-5-yl)ethynyl)pyridazin-3-yl)benzamide] | 92 | pIC50 (FGFR4 kinase): 6.50; remaining at 0.5 h, 1 μM [1]: 62.1%; remaining at 0.5 h, 1 μM [2]: 53.9%
25 | C=CC(=O)Nc1ccccc1C(=O)Nc1ccc(-c2cccc(OC)c2)nn1 [4o, 2-Acrylamido-N-(6–(3-methoxyphenyl)pyridazin-3-yl)benzamide] | 39 | 
26 | C=CC(=O)Nc1ccccc1C(=O)Nc1ccc(C#Cc2cc(OC)cc(OC)c2)nn1 [4f, 2-Acrylamido-N-(6-((3,5-dimethoxyphenyl)ethynyl)pyridazin-3-yl)benzamide] | 80 | 
27 | C=CC(=O)Nc1ccccc1C(=O)Nc1ccc(Cl)nn1 [2g, 2-Acrylamido-N-(6-chloropyridazin-3-yl)benzamide] | 30 | 
28 | C=CC(=O)Nc1ccccc1C(=O)Nc1ccc(C#Cc2cccnc2)nn1 [4j, 2-Acrylamido-N-(6-(pyridin-3-ylethynyl)pyridazin-3-yl)benzamide] | 13 | 
29 | C=CC(=O)Nc1ccccc1C(=O)Nc1cccnn1 [2a, 2-Acrylamido-N-(pyridazin-3-yl)benzamide] | 21 | 
30 | C=CC(=O)Nc1ccccc1C(=O)Nc1n[nH]c2ccccc12 [2k, 2-Acrylamido-N-(1H-indazol-3-yl)benzamide] | 4 | 
31 | C#Cc1ccc(NC(=O)c2ccccc2NC(=O)C=C)cn1 [2h, 2-Acrylamido-N-(6-ethynylpyridin-3-yl)benzamide] | 44 | 
32 | C=CC(=O)Nc1ccccc1C(=O)Nc1ccccn1 [2b, 2-Acrylamido-N-(pyridin-2-yl)benzamide] | 9 | 
